Source: ChEMBL document CHEMBL1124660, “Synthesis and in vitro aldose reductase inhibitory activity of compounds containing an N-acylglycine moiety” (J Med Chem, 1989)
pIC50: −log10 of the molar value. Blank lines part the entries; values can stand above or below the compound they belong to.

Key:
[1] = target: T1, Aldo-keto reductase family 1 member B1 (Rattus norvegicus, UniProt P07943); experiment: Inhibition of aldose reductase from rat lens. Value ranges from 0.02 -0.64
Procedure, shortened: (§1)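 Rat lens aldose reductase was the 40% ammonium sulfate supernatant. Assay at 30 °C in 0.1 M phosphate, pH 6.2, with 0.104 mM NADPH and 10 mM DL-glyceraldehyde, following NADPH decrease at 340 nm over 3.0 min. At least four inhibitor concentrations, three or more determinations each.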

[2] = target: T1, Aldo-keto reductase family 1 member B1; experiment: Inhibition of aldose reductase from rat lens. Value ranges from 300 - 2000; procedure, shortened: as §1
[3] = target: T1, Aldo-keto reductase family 1 member B1; experiment: Inhibition of aldose reductase from rat lens. Value ranges from 8.5 - 410; procedure, shortened: as §1
[4] = target: Aldo-keto reductase family 1 member B1 (Rattus norvegicus) (UniProt P07943); experiment: Compound was evaluated at 100 uM for the ability to inhibit partially purified aldose reductase obtained from rat lens
Procedure, shortened: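 Enzyme: 40%-saturation ammonium sulfate supernatant from homogenized rat lenses, diluted so the control rate was about 0.0100 absorbance/min. Reaction at 30 °C in 0.1 M phosphate, pH 6.2, with 0.104 mM NADPH and 10 mM DL-glyceraldehyde, started by substrate. NADPH loss was read at 340 nm for 3.0 min after a 1.0 min lag. Percent inhibition at 100 µM was taken against the substrate-only control.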

[5] = target: T1, Aldo-keto reductase family 1 member B1; experiment: Inhibition of aldose reductase from rat lens. Value ranges from 9 - 69; procedure, shortened: as §1
[6] = target: T1, Aldo-keto reductase family 1 member B1; experiment: Inhibition of aldose reductase from rat lens. Value ranges from 10 - 130; procedure, shortened: as §1
[7] = target: T1, Aldo-keto reductase family 1 member B1; experiment: Inhibition of aldose reductase from rat lens. Value ranges from 140 - 580; procedure, shortened: as §1
[8] = target: T1, Aldo-keto reductase family 1 member B1; experiment: Inhibition of aldose reductase from rat lens. Value ranges from 10 - 520; procedure, shortened: as §1
[9] = target: T1, Aldo-keto reductase family 1 member B1; experiment: Inhibition of aldose reductase from rat lens. Value ranges from 7 - 33; procedure, shortened: as §1
[10] = target: T1, Aldo-keto reductase family 1 member B1; experiment: Inhibition of aldose reductase from rat lens. Value ranges from 10 - 42; procedure, shortened: as §1
[11] = target: T1, Aldo-keto reductase family 1 member B1; experiment: Inhibition of aldose reductase from rat lens. Value ranges from 0.15 - 3.3; procedure, shortened: as §1
[12] = target: T1, Aldo-keto reductase family 1 member B1; experiment: Inhibition of aldose reductase from rat lens. Value ranges from 10 - 1300; procedure, shortened: as §1
[13] = target: T1, Aldo-keto reductase family 1 member B1; experiment: Inhibition of aldose reductase from rat lens. Value ranges from 4.9 - 23; procedure, shortened: as §1
[14] = target: T1, Aldo-keto reductase family 1 member B1; experiment: Inhibition of aldose reductase from rat lens. Value ranges from 110 - 430; procedure, shortened: as §1
[15] = target: T1, Aldo-keto reductase family 1 member B1; experiment: Inhibition of aldose reductase from rat lens. Value ranges from 0.1 - 7; procedure, shortened: as §1
[16] = target: T1, Aldo-keto reductase family 1 member B1; experiment: Inhibition of aldose reductase from rat lens. Value ranges from 280 - 490; procedure, shortened: as §1
[17] = target: T1, Aldo-keto reductase family 1 member B1; experiment: Inhibition of aldose reductase from rat lens. Value ranges from 0.6 - 47; procedure, shortened: as §1
[18] = target: T1, Aldo-keto reductase family 1 member B1; experiment: Inhibition of aldose reductase from rat lens. Value ranges from 300 - 1100; procedure, shortened: as §1
[19] = target: T1, Aldo-keto reductase family 1 member B1; experiment: Inhibition of aldose reductase from rat lens. Value ranges from 0.5 - 16; procedure, shortened: as §1
[20] = target: T1, Aldo-keto reductase family 1 member B1; experiment: Inhibition of aldose reductase from rat lens. Value ranges from 20 - 160; procedure, shortened: as §1
[21] = target: T1, Aldo-keto reductase family 1 member B1; experiment: Inhibition of aldose reductase from rat lens. Value ranges from 1.5 - 16; procedure, shortened: as §1
[22] = target: T1, Aldo-keto reductase family 1 member B1; experiment: Inhibition of aldose reductase from rat lens. Value ranges from 6 - 14; procedure, shortened: as §1
[23] = target: T1, Aldo-keto reductase family 1 member B1; experiment: Inhibition of aldose reductase from rat lens. Value ranges from 40 - 680; procedure, shortened: as §1
[24] = target: T1, Aldo-keto reductase family 1 member B1; experiment: Inhibition of aldose reductase from rat lens. Value ranges from 3 - 300; procedure, shortened: as §1
[25] = target: T1, Aldo-keto reductase family 1 member B1; experiment: Inhibition of aldose reductase from rat lens. Value ranges from 17 - 720; procedure, shortened: as §1
[26] = target: T1, Aldo-keto reductase family 1 member B1; experiment: Inhibition of aldose reductase from rat lens. Value ranges from 5 - 97; procedure, shortened: as §1
[27] = target: T1, Aldo-keto reductase family 1 member B1; experiment: Inhibition of aldose reductase from rat lens. Value ranges from 25-64; procedure, shortened: as §1
[28] = target: T1, Aldo-keto reductase family 1 member B1; experiment: Inhibition of aldose reductase from rat lens. Value ranges from 7 - 130; procedure, shortened: as §1
[29] = target: T1, Aldo-keto reductase family 1 member B1; experiment: Inhibition of aldose reductase from rat lens. Value ranges from 32 - 110; procedure, shortened: as §1
[30] = target: T1, Aldo-keto reductase family 1 member B1; experiment: Inhibition of aldose reductase from rat lens. Value ranges from 16 - 360; procedure, shortened: as §1
[31] = target: T1, Aldo-keto reductase family 1 member B1; experiment: Inhibition of aldose reductase from rat lens. Value ranges from 0.3 - 2.3; procedure, shortened: as §1
[32] = target: T1, Aldo-keto reductase family 1 member B1; experiment: Inhibition of aldose reductase from rat lens. Value ranges from 1.0 - 34; procedure, shortened: as §1
[33] = target: T1, Aldo-keto reductase family 1 member B1; experiment: Inhibition of aldose reductase from rat lens. Value ranges from 50 - 650; procedure, shortened: as §1
[34] = target: T1, Aldo-keto reductase family 1 member B1; experiment: Inhibition of aldose reductase from rat lens. Value ranges from 35-160; procedure, shortened: as §1

SMILES: O=C(O)CN(C(=O)c1cccc([N+](=O)[O-])c1)c1ccc([N+](=O)[O-])cc1
pIC50 [1]: 6.89

SMILES: COc1ccc(N(C(C)=O)C(C)C(=O)O)cc1 (stereo not drawn)
pIC50 [2]: 3.02

SMILES: O=C(O)Cn1c(=O)c2ccccc2c(=O)c2ccccc21
pIC50 [3]: 4.19

SMILES: CC(=O)N(CC(=O)O)c1ccc(Cl)cc1
pIC50 [5]: 4.60

SMILES: CC(=O)N(CC(=O)O)c1ccc(O)cc1
pIC50 [6]: 4.47

SMILES: O=C(O)CN1C(=O)c2ccccc2CCc2ccccc21
pIC50 [8]: 4.10

SMILES: CC(=O)N(CC(=O)O)c1ccc(C)cc1
pIC50 [9]: 4.82

SMILES: CC(=O)N(CC(=O)O)c1cccc([N+](=O)[O-])c1
pIC50 [10]: 4.57

SMILES: COc1ccc(C(=O)NC(C)C(=O)O)cc1 (stereo not drawn)
inhibition [4]: 38%

SMILES: O=C(O)CN1C(=O)c2cccc3cccc1c23
pIC50 [11]: 6.17

SMILES: CC(=O)N(c1ccccc1)C(C)C(=O)O (stereo not drawn)
pIC50 [12]: 3.70

SMILES: O=C(O)Cn1c(=O)c2ccccc2c2ccccc21
pIC50 [13]: 4.97

SMILES: COc1ccc(N(CC(=O)O)C(=O)c2ccccc2)cc1
pIC50 [15]: 6.02

SMILES: CC(=O)N(CC(=O)O)c1ccc([N+](=O)[O-])cc1
pIC50 [17]: 5.24

SMILES: O=C(O)CN(C(=O)c1ccccc1)c1ccc2ccccc2c1
pIC50 [23]: 3.66

SMILES: CC(=O)N(CC(=O)O)c1cccc(C)c1
inhibition [4]: 10%

SMILES: CC(=O)N(c1ccc(Cl)cc1)C(C)C(=O)O (stereo not drawn)
pIC50 [25]: 3.96

SMILES: COc1ccc(N(CC(=O)O)C(C)=O)cc1
pIC50 [28]: 4.10

SMILES: Cc1ccc(C(=O)NC(C)C(=O)O)cc1 (stereo not drawn)
inhibition [4]: 19%

SMILES: CC(=O)N(c1ccc(C)cc1)C(C)C(=O)O (stereo not drawn)
pIC50 [30]: 3.89

SMILES: O=C(O)CN(C(=O)c1ccccc1)c1cccc([N+](=O)[O-])c1
pIC50 [31]: 6.07

SMILES: O=C(O)CN(C(=O)c1cccc2ccccc12)c1ccccc1
pIC50 [32]: 5.24

SMILES: O=C(O)CN(C(=O)c1ccccc1)c1cccc2ccccc12
pIC50 [33]: 3.64

Results, then the compound that gave them:

inhibition [4]: 16%
SMILES: Nc1ccccc1C(=O)NCC(=O)O

pIC50 [7]: 3.55
SMILES: O=C(O)CNC(=O)c1ccc([N+](=O)[O-])cc1

inhibition [4]: 14%
SMILES: CC(=O)N(CC(=O)O)c1ccccc1C

inhibition [4]: 36%
SMILES: Nc1cccc(C(=O)NCC(=O)O)c1

pIC50 [14]: 3.66
SMILES: Cc1ccc(C(=O)NCC(=O)O)cc1

inhibition [4]: 20%
SMILES: CC(=O)N(CC(=O)O)c1cccc2ccccc12

inhibition [4]: 22%
SMILES: Nc1ccc(C(=O)NCC(=O)O)cc1

inhibition [4]: 32%
SMILES: O=C(O)CNC(=O)c1cccc([N+](=O)[O-])c1

pIC50 [16]: 3.48
SMILES: O=C(O)CNC(=O)c1ccccc1 [HIPPURIC ACID]

pIC50 [18]: 3.26
SMILES: O=C(O)CNC(=O)c1ccc(Cl)cc1 [4-CHLOROHIPPURIC ACID]

pIC50 [19]: 5.52
SMILES: Cc1ccc(N(CC(=O)O)C(=O)c2ccccc2)cc1

pIC50 [20]: 4.26
SMILES: CC(=O)N(CC(=O)O)c1ccc(N)cc1

pIC50 [21]: 5.30
SMILES: O=C(O)CN(C(=O)c1ccccc1)c1ccc(Cl)cc1

pIC50 [22]: 5.02
SMILES: O=C(O)CN(C(=O)c1ccccc1)c1ccccc1

pIC50 [24]: 4.51
SMILES: O=C(O)CNC(=O)c1ccccc1Cl

pIC50 [26]: 4.68
SMILES: CC(=O)N(CC(=O)O)c1ccccc1

pIC50 [27]: 4.40
SMILES: O=C(O)CNC(=O)c1ccc2ccccc2c1

pIC50 [29]: 4.24
SMILES: O=C(O)CNC(=O)c1ccccc1[N+](=O)[O-]

inhibition [4]: 14%
SMILES: CC(NC(=O)c1ccccc1)C(=O)O (stereo not drawn)

pIC50 [34]: 4.15
SMILES: COc1ccc(C(=O)NCC(=O)O)cc1
